Myeloid diff 2 – compounds promoting myeloid differentiation; ER-HoxA9 myeloid progenitors, lysozyme-GFP differentiation, flow cytometry; 360,000 compounds, 1% hits; calls only at 10 µM; AID 624256;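 active means normalized GFP-positive differentiation at or above the plate's own cutoff, the solvent-only control mean plus 3 SD; inconclusive means no clear call, values can overlap the other calls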;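 further: cells exposed to compound for four days before flow analysis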
HNF4A DNA FP – change in binding of human HNF4 alpha to DNA; 360,000 compounds, 0.3% hits; activity change, % at 10 µM; P41235; HNF4a-FITC DNA binding, fluorescence polarization, 1 h; in the data active means activity change above about 30%, passing the limit was not always enough
Rpn11 inh – blocks the human proteasome subunit Rpn11. human 26S proteasome, Ub4-pepOG fluorescence polarization; 20S core pre-blocked with epoxomicin. 360,000 compounds, 0.59% hits. inhibition, % at 20 µM;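 active means inhibition at 20 µM, scaled to each plate's controls, above about 33%, limit read from the data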
Target sequence (O00487 whole entry, looked up): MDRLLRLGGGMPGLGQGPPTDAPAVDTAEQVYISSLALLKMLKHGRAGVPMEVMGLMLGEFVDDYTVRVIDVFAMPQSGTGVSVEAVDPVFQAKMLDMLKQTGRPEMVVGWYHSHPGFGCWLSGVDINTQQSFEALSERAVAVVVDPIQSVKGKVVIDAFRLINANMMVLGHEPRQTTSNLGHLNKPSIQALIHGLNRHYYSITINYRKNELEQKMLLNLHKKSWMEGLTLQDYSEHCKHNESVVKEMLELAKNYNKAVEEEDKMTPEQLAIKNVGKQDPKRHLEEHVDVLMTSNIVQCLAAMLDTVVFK
CSN inh – blocks human CSN-mediated cullin deneddylation; Q92905; Purified CSN, SCF-Nedd8-OG deneddylation, fluorescence polarization; inhibition, % at 12.5 µM; 360,000 compounds, 0.38% hits; AID 651999;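 active means pattern-corrected inhibition above about 35%, with an unprinted fluorescence ratio check between 0.5 and 1.5, limit read from the data, passing the limit was not always enough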
Target sequence (Q92905 whole entry, looked up, one chain of several): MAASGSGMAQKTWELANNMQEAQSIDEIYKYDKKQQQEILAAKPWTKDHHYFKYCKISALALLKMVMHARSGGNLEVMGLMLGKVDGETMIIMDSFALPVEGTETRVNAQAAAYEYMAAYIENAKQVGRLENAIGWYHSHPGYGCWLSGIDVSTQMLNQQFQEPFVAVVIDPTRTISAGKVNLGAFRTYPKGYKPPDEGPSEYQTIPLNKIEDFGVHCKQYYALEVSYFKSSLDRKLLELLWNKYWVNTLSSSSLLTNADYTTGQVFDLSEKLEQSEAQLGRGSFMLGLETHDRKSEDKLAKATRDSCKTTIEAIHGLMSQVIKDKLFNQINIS
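Detection – fluorescence polarization · System – HEK293T-derived human Csn5 enzyme · Controls – substrate-only high control, full reaction low control · Timing – 90 min, room temperature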
TPT1 inhibitor – blocks Candida albicans tRNA 2'-phosphotransferase; AID 1962; inhibition, % at 5 µM; 300,000 compounds, 0.81% hits; recombinant caTPT1, FP RNA substrate dephosphorylation;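 active means inhibition above the mean of all tested compounds plus 3 SD, set per screening campaign, cut at about 24% in these data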
A number is an active result; n = inactive; u = inconclusive; x = not tested or not shown; + = active, no number. Hits are enriched below; roughly 2.3% of the tested compounds scored in any of these assays.

SMILES	Myeloid diff 2	HNF4A DNA FP	Rpn11 inh	CSN inh	TPT1 inhibitor
c1ccc(N2CC3COc4ccccc4C3=N2)cc1 (stereo unspecified)	n	n	n	n	x
S=c1[nH]nc(-c2cc(-c3ccco3)[nH]n2)n1-c1ccccc1Cl	n	n	n	36	n
Cc1cc(C(F)(F)F)nc(SCC(=O)Nc2c(C)n(C)n(-c3ccccc3)c2=O)n1	n	n	n	n	n
COc1ccc(-c2[nH]ncc2Oc2ccccc2OC)c(O)c1	+	n	n	n	n
CC(C)(C)n1nnnc1C(c1ccccc1)N1CCN(C/C=C/c2ccccc2)CC1 (stereo unspecified)	+	n	n	n	x
Cc1cc(NC(=O)CSc2nc(CCC3CCCC3)nc3ccccc23)no1	+	n	n	n	n
CCOc1ccc(-c2nc3n(c(=O)c2C#N)CCCS3)cc1	+	n	n	n	n
Cc1ccc(-n2c(SCC(=O)c3c(N)n(C)c(=O)n(C)c3=O)nc3sc4c(c3c2=O)CCCC4)c(C)c1	+	n	n	n	n
C=CCN(c1ccccc1OC)S(=O)(=O)c1cccc(C(=O)NCc2ccco2)c1	n	n	n	n	x
N#Cc1c(NC(=O)c2cccnc2)sc2c1CCC2	+	n	n	n	n
O=C(Nc1ccc([N+](=O)[O-])cc1)c1ccccc1F	n	n	n	n	n
O=C(NNS(=O)(=O)c1ccc(Br)cc1)c1sccc1-n1cccc1	n	n	n	n	n
CC(=O)Nc1ccc(NC(=O)c2cc(S(=O)(=O)N3CCCCC3)ccc2N2CCOCC2)cc1	n	n	n	n	x
Cc1ccc(C)c(NC(=S)Nc2cccc3cnccc23)c1	n	n	n	36	n
COc1ccc(-c2csc3ncnc(Sc4nnnn4C)c23)cc1	+	n	n	n	x
Cc1cc(C(=O)O)c2ccccc2n1	+	n	n	n	n
CC(=O)Nc1ccc(NS(=O)(=O)c2ccc3ccccc3c2)cc1	+	n	n	n	n
O=C(Nc1cccnc1)c1ccc2nc(-c3ccccc3)c(-c3ccccc3)nc2c1	+	n	n	n	n
CC1CC(C)CN(C(=O)C(C)N2CCN(S(=O)(=O)c3cccs3)CC2)C1 (stereo unspecified)	n	n	n	n	x
COc1ccc(C(C)(O)c2nc(-c3ccccc3OC)cs2)cc1 (stereo unspecified)	n	n	n	n	x
C(#Cc1ccccc1)C[N+]1(CC#Cc2cccc3ccccc23)CCCC1	n	n	n	n	n
Cc1cc(Cl)c(C)c(S(=O)(=O)N2CCN(CC(=O)N3CCOCC3)CC2)c1Cl	+	n	n	n	x
O=C(Nc1cccc(C(F)(F)F)c1)c1ccc2sc([C@H]3C[C@H](O)[C@@H](CO)O3)nc2c1	n	n	n	n	x
COC(=O)[C@H]1[C@H](CCc2ccccc2)NC(=O)N(Cc2ccccc2)[C@@H]1C	n	n	n	n	n
Cc1cc(N2CCN(C(=O)c3ccco3)CC2)n2nc(-c3cccc(F)c3)cc2n1	+	n	n	n	n
SMILES	Myeloid diff 2	HNF4A DNA FP	Rpn11 inh	CSN inh	TPT1 inhibitor
c1ccc2c(CN3CCOCC3)c3ccccc3c(CN3CCOCC3)c2c1	n	32	n	n	n
O=C(N/C(=C/c1ccc(Cl)cc1)c1nc2ccccc2[nH]1)c1ccco1	n	n	n	n	n
CCCCn1c(O)c(N=Nc2ccccc2O)c2ccccc21	n	84	x	n	x
CCCCN(CCCC)S(=O)(=O)c1ccc(NS(=O)(=O)c2ccc(NC(C)=O)cc2)cc1	n	n	n	n	n
CC1(C(=O)NCc2ccccc2)CN(S(C)(=O)=O)CC(=O)N1Cc1cccs1 (stereo unspecified)	n	n	x	n	x
CC(C)(C)NC(=O)C(CCc1ccccc1)n1c(=O)c(-c2cc3ccccc3[nH]2)nc2ccccc21 (stereo unspecified)	n	n	x	n	x
Cc1c(CCOC(=O)C23CC4(C)CC(C)(CC(C)(C4)C2)C3)sc[n+]1CC(=O)c1ccccc1	n	81	n	n	n
O=C(O)c1cc(-c2ccc(/C=C3/SC(=S)N(Cc4ccccc4)C3=O)o2)ccc1Cl	+	n	x	n	x
O=c1c(-c2ccco2)nc2ccccc2n1C(c1ccccn1)c1nc2ccccc2[nH]1 (stereo unspecified)	n	n	x	n	x
COc1ccc(/C=N/NC(=O)c2cccc(NC(=O)c3ccc(Cl)cc3)c2)c(OC)c1	+	n	n	n	n
Cc1ccc(NC(=O)c2ccc(Cl)c(N3C(=O)C=CC3=O)c2)cc1	n	n	n	n	n
CCCC1=C/C(=C/c2ccc(-c3ccccc3OC)o2)C(=O)O1	n	n	49	n	n
COC(=O)c1ccc(C(=O)N2CCCC(C)(C(=O)NS(=O)(=O)C3CC3)C2)cc1 (stereo unspecified)	n	n	n	n	x
CC(NC(=O)c1cccs1)c1ccc(Br)cc1 (stereo unspecified)	n	n	n	n	n
COc1ccc(C2=Nc3ccccc3N(C(=O)c3ccc(C(F)(F)F)cc3)C2C(=O)Nc2ccc3c(c2)OCCO3)cc1 (stereo unspecified)	n	n	x	n	x
CC(Oc1ccc(Cl)cc1Cl)C(=O)Nc1ccncc1 (stereo unspecified)	n	n	n	48	n
COc1ccc(OCC(O)CN2C(=O)c3ccccc3C2=O)cc1 (stereo unspecified)	+	n	n	n	n
Cc1cc(SCC(=O)Nc2cccc(S(=O)(=O)NC3=NCCCCC3)c2)c(C)cc1Br	+	n	n	n	n
COc1ccc(-c2nc3ccc(N4CCCC4)cc3c(=O)[nH]2)cc1OC	n	n	n	113	n
C/C(=N\NC(=O)c1cc2ccccc2cc1O)c1ccc2c(c1)OCO2	n	n	n	n	n
CCN1Cc2c(/C=C/c3ccccc3)nc3ccc(OC)cc3c2N(c2cccc(Cl)c2)C1	+	n	x	n	n
O=C(CN1CCN(C(=O)c2cc(C3CC3)nn2-c2ccccc2)CC1)Nc1ccc(F)cc1	n	n	n	n	x
COc1cc(CNc2ccc(N3CCCC3)cc2)ccc1OCc1ccccc1F	+	n	n	n	n
COc1ccc(C(=O)C2CCCN(Cc3ccc(C#CCCO)cc3)C2)cc1F (stereo unspecified)	+	n	n	n	n
COC(=O)[C@H]1[C@@H](C)N(Cc2ccccc2)C(=O)N[C@H]1c1cccc(C(F)(F)F)c1	+	n	n	n	n
SMILES	Myeloid diff 2	HNF4A DNA FP	Rpn11 inh	CSN inh	TPT1 inhibitor
CCOC(=O)CNC(=S)n1cnc(N)n1	n	n	n	n	n
CN(C)CCNc1ncnc2c1ncn2[C@H]1CN(Cc2ccc(-c3ccccc3)cc2)C[C@@H](CO)O1	n	n	n	n	x
N=c1n(Cc2ccccc2)c2ccccc2n1CC(O)c1ccco1 (stereo unspecified)	+	n	n	n	n
CCc1c(C2CC2)ncn1Cc1cccc(-c2ccccc2)c1	n	n	x	n	x
C[C@@H]1CN([C@@H](C)CO)C(=O)c2cc(N(C)C)ccc2O[C@@H](C)CCCCO[C@@H]1CN(C)Cc1ccc2c(c1)OCO2	n	n	n	n	x
O=C(CC1SC(N2CCCCC2)=NC1=O)Nc1ccc(C(=O)NCCc2ccc(F)cc2)cc1 (stereo unspecified)	+	n	n	n	x
CSc1nc(-c2ccccc2)cc(C(F)(F)F)c1C#N	n	n	n	n	n
